From ChEMBL document CHEMBL2311274, “Triazole-based inhibitors of geranylgeranyltransferase II” (Bioorg Med Chem Lett, 2013) come the findings set out here.

One test has as its system RPMI-8226. Nature of the test: Cytotoxicity against human multiple myeloma RPMI8226 measured after 24 to 48 hrs by MTT assay. Format: functional, cell-based. On the technique in general: Tetrazolium dyes change colour on reduction, which living cells bring about.
Test [1] can be described thus: Inhibition of recombinant GGTase 2 (unknown origin) by scintillation counting in presence of [3H]GGPP. Also on record: species or system Homo sapiens. In a few lines: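 Recombinant GGTase II reaction containing radiolabeled GGPP as prenyl donor, a Rab protein as acceptor substrate, and REP. IC50 obtained from inhibition of transfer.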

For `O=P(O)(O)C(Cc1cn(Cc2ccc3ccccc3c2)nn1)P(=O)(O)O`, the IC50 (in general, the concentration that inhibits the measured activity by half) was above 1 mM in the test on RPMI-8226 and above 2 mM in test [1].

With `CC(C)=CCC/C(C)=C/CC/C(C)=C/CCC(C)=CCn1cc(CC(P(=O)(O)O)P(=O)(O)O)nn1` (mixture of isomers), the IC50 in the test on RPMI-8226 came out at 1 mM; in test [1], 0.1 mM.

For `CC(C)=CCCC(C)=CCn1cc(CC(P(=O)(O)O)P(=O)(O)O)nn1` (mixture of isomers), the IC50 in the test with RPMI-8226 is above 1 mM; in test [1] it was above 2 mM.

For the compound `O=P(O)(O)C(Cc1cn(Cc2ccccc2)nn1)P(=O)(O)O`, the IC50 in the test on RPMI-8226 was above 1 mM; in test [1], 2 mM.

`CC(C)=CCC/C(C)=C/CCC(C)=CCn1cc(CC(P(=O)(O)O)P(=O)(O)O)nn1` (mixture of isomers): the values for the IC50 (in the test on RPMI-8226; in test [1]) were 0.9 mM and 0.65 mM, respectively.

With `O=P(O)(O)C(O)(Cc1cccnc1)P(=O)(O)O` [RISEDRONIC ACID], the concentration for half-maximal inhibition (IC50) in test [1] is above 1 mM.
